Eight molecules from ChEMBL document CHEMBL1146490, “New diterpenoids from Viburnum awabuki” (2004) can be followed below.

Values after ≈ are worked out from the molar mass of the structure shown.

Type in all cases: functional
What all share (details): read-out: ED50 (the source's name)

For one assay, the system named is P388. As to the kind of experiment: Cytotoxicity against mouse P388 cells. The method in brief: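 P-388 is a mouse lymphocytic leukemia line, supplied by J. M. Pezzuto (Purdue University), grown in culture and tested by the same previously described cytotoxicity procedure.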
In another assay the test system is HT-29. Nature of the assay: Cytotoxicity against human HT-29 cells. The method in brief: (§1)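 Standard cytotoxicity procedure from earlier work. A549 is a human lung adenocarcinoma line and HT-29 a human colon adenocarcinoma line, both grown as cell cultures. Potency is given as ED50 in µg/mL.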
The test system of a further assay is A549. As to the kind of experiment: Cytotoxicity against human A549 cells. The method in brief:
as §1

Consider `CC(C)=CC(=O)O[C@@H]1/C=C/[C@@](C)(CCC(O)C(C)(C)O)C/C=C(/CO)C(=O)/C=C/[C@@]1(C)O` (some centres not stated) [VIBSANIN U], for which the EC50 with P388 was less than 10 µg/mL.

For `C=C(C)/C=C/C[C@]1(C)/C=C/[C@@H](OC(=O)C=C(C)C)[C@]2(C)O[C@H]2CC/C(CO)=C\C1` [VIBSANIN R], the EC50 in the assay on P388 was less than 10 µg/mL.

`COC(C)(C)/C=C/C[C@]1(C)/C=C/[C@@H](OC(=O)C=C(C)C)[C@]2(C)O[C@H]2CC/C(CO)=C\C1` [VIBSANIN Q]: in the assay with P388, the EC50 is less than 10 µg/mL.

As to `CC(C)=CC(=O)O[C@@H]1/C=C/[C@@](C)(C/C=C/C(C)(C)O)C/C=C(/CO)CC[C@@H]2O[C@]21C` [VIBSANIN P], the EC50 is 2.25 µg/mL (≈ 5.38 µM) in the assay with P388, 9.97 µg/mL (≈ 23.8 µM) in the assay on HT-29 and 4.62 µg/mL (≈ 11 µM) in the assay on A549.

Turning to `C=C(C)C(O)CC[C@]1(C)/C=C/[C@@H](OC(=O)C=C(C)C)[C@]2(C)O[C@H]2CC/C(CO)=C\C1` (some centres not stated) [VIBSANIN S], the EC50 in the assay on P388 was less than 10 µg/mL.

Consider `CC(C)=CC(=O)O[C@@H]1/C=C/[C@@](C)(C/C=C/C(C)(C)O)C/C=C(/C=O)CC[C@@H]2O[C@]21C` [VIBSANIN T], for which the EC50 in the assay with P388 was less than 10 µg/mL.

On to `CC(=O)C[C@@H]1C(=O)C(CO)=CC[C@](C)(CCC(O)C(C)(C)O)[C@H]1/C=C/OC(=O)C=C(C)C` (some centres not stated) [VIBSANIN W], for which the results for the EC50 in the assay on P388, with HT-29 and in the assay on A549 were 2.18 µg/mL (≈ 4.84 µM), 8.15 µg/mL (≈ 18.1 µM) and 5.6 µg/mL (≈ 12.4 µM), respectively.

As to `C=C(C)C(O)CC[C@]1(C)/C=C/C[C@]2(C)O[C@H]2CC/C(C=O)=C\C1` (some centres not stated) [VIBSANIN V], in the assay with P388, the EC50 is less than 10 µg/mL.
